We go through 1 compound from ChEMBL document CHEMBL1629700, “Assessment of oritavancin serum protein binding across species” (Antimicrob Agents Chemother, 2010).

In series [1] the test system is Staphylococcus aureus. As to the kind of experiment: Antibacterial activity against Staphylococcus aureus ATCC 29213 grown in CAMHB medium by broth microdilution method in presence of 0.002% polysorbate 80 and 95% rat serum. The class given is functional. An outline of the steps:
(§1)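 Broth microdilution with arithmetic drug dilutions prepared in CAMHB containing 0.002% polysorbate-80. Test medium was 95% pooled serum or 95% serum ultrafiltrate plus 5% CAMHB. Ultrafiltrate was made on 50 kDa cutoff ultrafilters, which exclude albumin. Means came from 8 replicates for human, rat and dog, and from 4 to 8 replicates for mouse.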
(In general: In broth dilution the organism is exposed to a series of concentrations in liquid medium.)

In series [2] the test system is Staphylococcus aureus. As to the kind of experiment: Ratio of MIC for Staphylococcus aureus ATCC 29213 grown in CAMHB medium in presence of 95% mouse serum to MIC for Staphylococcus aureus ATCC 29213 in presence of 95% mouse serum ultrafiltrate. The format is functional. An outline of the steps:
(§2)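 The fold increase is the mean arithmetic broth microdilution MIC in 95% serum (plus 5% CAMHB) divided by the mean MIC in 95% serum ultrafiltrate (plus 5% CAMHB). The ultrafiltrate was prepared with a 50 kDa cutoff that excludes albumin. Replicates were 8 per condition, or 4 to 8 for mouse. The same data give % bound = (1 − MIC ultrafiltrate/MIC serum) × 100.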

The test system of series [3] is Staphylococcus aureus. As to the kind of experiment: Ratio of MIC for Staphylococcus aureus ATCC 29213 grown in CAMHB medium in presence of 95% rat serum to MIC for Staphylococcus aureus ATCC 29213 in presence of 95% rat serum ultrafiltrate. The format is functional. An outline of the steps: as §2
The subject of series [4] is Staphylococcus aureus. As to the kind of experiment: Ratio of MIC for Staphylococcus aureus ATCC 29213 grown in CAMHB medium in presence of 95% dog serum to MIC for Staphylococcus aureus ATCC 29213 in presence of 95% dog serum ultrafiltrate. The class given is functional. An outline of the steps:
as §2

The nature of series [5]: Plasma protein binding in human by broth microdilution method. The format is ADME, cell-free. The conditions noted are these: read-out: PPB (converted).
A short description of series [6]: Plasma protein binding in rat. The class given is ADME, cell-free. The conditions noted are these: read-out: PPB.
Series [7] can be described thus: Plasma protein binding in human at 1 to 91 ug/ml by DCC adsorption method. The class given is ADME, cell-free. Particulars: read-out: PB (converted).
A further series has as its target Albumin (Homo sapiens, UniProt P02768). Description: Binding affinity to human serum albumin at 0.2 ug/ml. The format is ADME.
The subject of series [8] is Staphylococcus aureus. As to the kind of experiment: Antibacterial activity against Staphylococcus aureus ATCC 29213 grown in CAMHB medium by broth microdilution method in presence of 0.002% polysorbate 80 and 95% dog serum ultrafiltrate. The class given is functional. An outline of the steps: as §1
Series [9] has as its system Staphylococcus aureus. As to the kind of experiment: Antibacterial activity against Staphylococcus aureus ATCC 29213 grown in CAMHB medium by broth microdilution method in presence of 0.002% polysorbate 80 and 95% dog serum. The format is functional. An outline of the steps: as §1
For series [10], the system named is Staphylococcus aureus. Description: Ratio of MIC for Staphylococcus aureus ATCC 29213 grown in CAMHB medium in presence of 95% human serum to MIC for Staphylococcus aureus ATCC 29213 in presence of 95% human serum ultrafiltrate. The class given is functional. An outline of the steps: as §2
The subject of series [11] is Staphylococcus aureus. Description: Antibacterial activity against Staphylococcus aureus ATCC 29213 grown in CAMHB medium by broth microdilution method in presence of 0.002% polysorbate 80 and 95% mouse serum ultrafiltrate. The class given is functional. An outline of the steps: as §1
Series [12] concerns Staphylococcus aureus. As to the kind of experiment: Antibacterial activity against Staphylococcus aureus ATCC 29213 grown in CAMHB medium by broth microdilution method in presence of 0.002% polysorbate 80 and 95% mouse serum. The class given is functional. An outline of the steps:
as §1

Series [13] deals with Staphylococcus aureus. As to the kind of experiment: Antibacterial activity against Staphylococcus aureus ATCC 29213 grown in CAMHB medium by broth microdilution method in presence of 0.002% polysorbate 80 and 95% rat serum ultrafiltrate. The class given is functional. An outline of the steps:
as §1

The test system of series [14] is Staphylococcus aureus. Description: Antibacterial activity against Staphylococcus aureus ATCC 29213 grown in CAMHB medium by broth microdilution method in presence of 0.002% polysorbate 80. The format is functional. An outline of the steps:
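Broth microdilution per CLSI M7-A8 in cation-adjusted Mueller-Hinton broth with 0.002% polysorbate-80. Arithmetic dilution steps of 0.5 μg/ml from 3 to 1 μg/ml, 0.1 μg/ml from 1 to 0.3, 0.05 μg/ml from 0.3 to 0.1, and 0.01 μg/ml from 0.1 to 0.04 μg/ml. Mean of 8 replicates.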

Series [15] has as its system Staphylococcus aureus. As to the kind of experiment: Antibacterial activity against Staphylococcus aureus ATCC 29213 grown in CAMHB medium by broth microdilution method in presence of 0.002% polysorbate 80 and 95% human serum ultrafiltrate. The format is functional. An outline of the steps: as §1
In series [16] the test system is Staphylococcus aureus. Description: Antibacterial activity against Staphylococcus aureus ATCC 29213 grown in CAMHB medium by broth microdilution method in presence of 0.002% polysorbate 80 and 95% human serum. The class given is functional. An outline of the steps:
as §1

Sequence of Albumin (P02768 whole entry): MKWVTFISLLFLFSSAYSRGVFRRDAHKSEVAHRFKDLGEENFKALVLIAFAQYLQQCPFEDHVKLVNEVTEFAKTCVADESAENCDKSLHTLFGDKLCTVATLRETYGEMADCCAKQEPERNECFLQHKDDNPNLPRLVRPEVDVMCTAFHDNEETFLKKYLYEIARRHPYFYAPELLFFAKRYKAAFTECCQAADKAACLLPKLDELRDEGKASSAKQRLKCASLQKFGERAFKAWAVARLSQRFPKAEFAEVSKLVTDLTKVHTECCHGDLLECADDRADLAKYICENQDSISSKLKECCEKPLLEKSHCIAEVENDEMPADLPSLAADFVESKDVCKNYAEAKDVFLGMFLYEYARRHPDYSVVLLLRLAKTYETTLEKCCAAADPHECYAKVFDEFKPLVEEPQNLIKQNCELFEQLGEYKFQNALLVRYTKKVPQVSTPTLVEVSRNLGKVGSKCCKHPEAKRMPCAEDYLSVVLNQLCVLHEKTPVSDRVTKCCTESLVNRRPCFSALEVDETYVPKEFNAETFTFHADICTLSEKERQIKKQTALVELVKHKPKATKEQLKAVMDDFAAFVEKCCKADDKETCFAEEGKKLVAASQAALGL

As usually defined, the MIC is the smallest concentration in the dilution series that meets the test's criterion for growth inhibition. Regarding `CN[C@H](CC(C)C)C(=O)N[C@H]1C(=O)N[C@@H](CC(N)=O)C(=O)N[C@H]2C(=O)N[C@H]3C(=O)N[C@H](C(=O)N[C@H](C(=O)O)c4cc(O)cc(O)c4-c4cc3ccc4O)[C@H](O[C@H]3C[C@](C)(N)[C@@H](O)[C@H](C)O3)c3ccc(c(Cl)c3)Oc3cc2cc(c3O[C@@H]2O[C@H](CO)[C@@H](O)[C@H](O)[C@H]2O[C@H]2C[C@](C)(NCc3ccc(-c4ccc(Cl)cc4)cc3)[C@@H](O)[C@H](C)O2)Oc2ccc(cc2Cl)[C@H]1O` [ORITAVANCIN], the MIC was 0.313 µg/mL in the series on Staphylococcus aureus [1]; 0.061 µg/mL in the series on Staphylococcus aureus [8]; 0.475 µg/mL in the series with Staphylococcus aureus [9]; 0.079 µg/mL in the series on Staphylococcus aureus [11]; 0.538 µg/mL with Staphylococcus aureus [12]; 0.055 µg/mL in the series with Staphylococcus aureus [13]. Further, the MIC was determined as 0.08 µg/mL in the series with Staphylococcus aureus [14], 0.14 µg/mL with Staphylococcus aureus [15] and 0.775 µg/mL in the series with Staphylococcus aureus [16]. For the same compound, the Ratio in the series with Staphylococcus aureus [2] is 6.8; in the series on Staphylococcus aureus [3], 5.7; with Staphylococcus aureus [4] it was 7.8; with Staphylococcus aureus [10], 5.5. For the same compound, the fraction unbound was 0.125 in series [5], less than 0.2 in [6] and 0.143 in series [7]. The fraction unbound at 0.2 ug/ml at Albumin was 0.21.
